Measured values from article PMC3158287 (Nature chemical biology, 2011).
Peptide text beside a SMILES is read from it. * marks the point of attachment. Cbz = O=C(OCc1ccccc1)*

Key:
OSBP [1] = molecular target: T1, OSBP (Homo sapiens, UniProt P22059); test: OSBP protein levels by western blotting; assay type: cell-based; conditions: HCT-116 cells; 25-OHC 10 μM
T1 sequence (P22059 1-807): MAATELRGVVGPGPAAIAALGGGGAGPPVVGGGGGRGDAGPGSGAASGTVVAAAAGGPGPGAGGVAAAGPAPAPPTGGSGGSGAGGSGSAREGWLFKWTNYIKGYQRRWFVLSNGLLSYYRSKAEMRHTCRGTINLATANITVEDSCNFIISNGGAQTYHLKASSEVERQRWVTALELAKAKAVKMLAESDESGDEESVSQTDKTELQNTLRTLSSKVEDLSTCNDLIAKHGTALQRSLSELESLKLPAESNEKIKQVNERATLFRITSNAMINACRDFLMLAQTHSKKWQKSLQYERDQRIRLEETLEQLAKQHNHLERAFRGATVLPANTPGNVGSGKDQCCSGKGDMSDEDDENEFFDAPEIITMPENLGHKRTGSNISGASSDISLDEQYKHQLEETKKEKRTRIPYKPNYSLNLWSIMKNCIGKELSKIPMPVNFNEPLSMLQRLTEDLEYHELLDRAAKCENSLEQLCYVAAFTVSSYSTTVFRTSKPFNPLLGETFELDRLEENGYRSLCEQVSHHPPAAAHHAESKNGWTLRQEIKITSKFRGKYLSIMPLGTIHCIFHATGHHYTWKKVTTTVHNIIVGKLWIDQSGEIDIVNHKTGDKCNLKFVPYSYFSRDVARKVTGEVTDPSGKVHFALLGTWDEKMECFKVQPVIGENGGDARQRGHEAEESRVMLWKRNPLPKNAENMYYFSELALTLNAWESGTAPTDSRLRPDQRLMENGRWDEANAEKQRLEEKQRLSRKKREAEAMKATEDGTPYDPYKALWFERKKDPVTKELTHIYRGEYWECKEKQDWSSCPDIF
Method in brief: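 HCT-116 cells were treated with test compound at 50 nM or 10 nM over a time course including 24 h. Some samples also received proteasome inhibitor MG-132 or lactacystin. OSBP was measured by western blotting with polyclonal rabbit anti-OSBP (N-terminus) antibody. Data are n = 3, compared with vehicle-treated cells by two-tailed Student's t-test.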

HCT-116 cells = test: Suppression of antiproliferative activity by 25-OHC coadministration; assay type: cell-based, human; conditions: HCT-116 and HeLa cell lines
Method in brief: (§1)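 HCT-116 p21+/+ and p21−/− cells were seeded in 96-well plates and rested 24 h. A time-zero plate was read with CellTiter-Blue (resazurin) after 90 min at 37 °C, fluorescence 544 nm ex / 590 nm em. Serially diluted test compound was added as 4× solution. Viability was re-read at 48 h and GI50 derived. For coadministration, 10 μM 25-OHC was added with test compound at 250 nM or 10 nM.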

OSBP [2] = molecular target: T1, OSBP; test: OSBP localization by immunofluorescence microscopy, HCT-116; assay type: cell-based; conditions: HCT-116 cells, 4 h; 5 μM schweinfurthin A, 10 nM OSW-1, 20 nM cephalostatin 1
Method in brief: (§2)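 Cells on coverslips were grown 72 h, then given test compound or vehicle (4 h for HCT-116). They were fixed 10 min in 3.7% formaldehyde/PBS and permeabilised 5 min in 0.5% Triton X-100. Blocking used Image-iT FX, then 1% BSA/PBS. Rabbit anti-OSBP (N-terminus) and mouse anti-p230 were applied overnight at 4 °C, then Alexa Fluor secondaries for 60 min with Hoechst 33258. Imaging was by confocal microscopy.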

human cancer cell lines = conditions: cited from earlier work
OSBP-Myc-His = molecular target: T2, OSBP-Myc-His (Homo sapiens, UniProt P22059); test: [3H]25-OHC charcoal-dextran binding assay, wild-type OSBP-Myc-His
T2 sequence (P22059 1-807): T1 sequence (P22059 1-807)

HCT-116 p21^−/− cells = test: Cell viability assay, HCT-116 p21-/-; assay type: cell-based, human; conditions: GI50 after 48 h
Method in brief: as §1

ORP4L-Myc-His = molecular target: T3, ORP4L-Myc-His (Homo sapiens, UniProt Q969R2); test: [3H]25-OHC charcoal-dextran binding assay, ORP4L-Myc-His
T3 sequence (Q969R2 1-916): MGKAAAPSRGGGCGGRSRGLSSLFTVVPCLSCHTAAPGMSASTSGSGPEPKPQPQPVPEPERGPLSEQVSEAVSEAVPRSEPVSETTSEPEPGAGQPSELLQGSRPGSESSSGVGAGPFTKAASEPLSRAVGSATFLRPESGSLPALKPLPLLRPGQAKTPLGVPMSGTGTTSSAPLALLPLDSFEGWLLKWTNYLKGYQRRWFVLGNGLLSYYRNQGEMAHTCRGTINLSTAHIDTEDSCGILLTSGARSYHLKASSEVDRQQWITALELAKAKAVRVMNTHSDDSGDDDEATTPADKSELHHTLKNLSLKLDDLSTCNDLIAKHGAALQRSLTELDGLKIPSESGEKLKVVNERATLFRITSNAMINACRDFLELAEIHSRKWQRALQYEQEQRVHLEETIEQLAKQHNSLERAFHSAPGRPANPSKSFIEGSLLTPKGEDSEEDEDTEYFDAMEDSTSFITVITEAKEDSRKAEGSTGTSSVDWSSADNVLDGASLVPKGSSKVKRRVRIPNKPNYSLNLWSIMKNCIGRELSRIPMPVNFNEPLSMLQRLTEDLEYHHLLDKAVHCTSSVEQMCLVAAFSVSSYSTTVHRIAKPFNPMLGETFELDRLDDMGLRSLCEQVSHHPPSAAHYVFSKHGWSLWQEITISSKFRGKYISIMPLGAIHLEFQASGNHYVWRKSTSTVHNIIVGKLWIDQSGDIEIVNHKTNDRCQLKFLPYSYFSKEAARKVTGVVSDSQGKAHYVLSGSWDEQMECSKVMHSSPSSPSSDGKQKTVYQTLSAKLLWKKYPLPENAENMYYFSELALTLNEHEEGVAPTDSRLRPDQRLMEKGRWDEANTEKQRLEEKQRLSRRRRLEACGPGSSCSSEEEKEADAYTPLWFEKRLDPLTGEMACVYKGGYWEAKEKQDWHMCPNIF

OSBP [3] = molecular target: T1, OSBP; test: OSBP localization by immunofluorescence microscopy, A549; assay type: cell-based; conditions: A549 cells
Method in brief: as §2

[4] = tested on: HeLa cells overexpressing ORP4L; test: Overexpression-viability assay, ORP4L-Myc-His; assay type: cell-based, human; conditions: 48 h, versus lacZ
[5] = tested on: HCT-116 p21^−/− cells stably transfected with shOSBP or shNT; test: OSBP shRNA knockdown and dose-shift experiment; assay type: cell-based, human; conditions: 72 h
Method in brief: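 HCT-116 p21−/− cells were stably transfected with OSBP-targeting or nontargeting shRNA in the pSIREN-RetroQ vector. […] Values are mean ± s.d. of 3–4 experiments, compared with shNT cells by two-tailed Student's t-test.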

[6] = tested on: HeLa cells overexpressing wild-type OSBP; test: Overexpression-viability assay, wild-type OSBP-Myc-His; assay type: cell-based, human; conditions: 48 h, versus lacZ
[7] = tested on: sphingomyelin biosynthesis in CHO-K1 cells; test: Sphingomyelin biosynthesis, [3H]serine pulse labeling, CHO-K1; assay type: cell-based, Chinese hamster

CC(C)C[C@@H](C=O)NC(=O)[C@H](CC(C)C)NC(=O)[C@H](CC(C)C)NC(=O)OCc1ccccc1 [MG-132, reference compound] (Cbz-Leu-Leu-Leu-aldehyde)
Effect on OSBP levels (compound alone) (OSBP [1]): did not affect OSBP concentrations

C[C@H]1CCC/C=C/[C@@H]2C[C@H](O)C[C@H]2[C@H](O)/C=C/C(=O)O1 [brefeldin A, reference compound]
Effect of 25-OHC coadministration on antiproliferative activity (HCT-116 cells): did not affect

CC(=O)N[C@@H](CSC(=O)[C@]1([C@@H](O)C(C)C)NC(=O)[C@H](C)[C@@H]1O)C(=O)O [lactacystin, reference compound]
Effect on OSBP levels (compound alone) (OSBP [1]): did not affect OSBP concentrations

CC1C2C(CC3C4CCC5Cc6nc7c(nc6CC5(C)C4CC(O)C32C)CC2CC(O)C3C4=CC5OC6(CCC(C)(O)CO6)C(C)C5(O)C4(C)C(O)CC3C2(C)C7)OC12CCC(C)(C)O2 (stereo not shown) [ritterazine B]
OSBP localization (OSBP [2]): This effect was also observed | GI50 (half-maximal inhibitory concentration) (human cancer cell lines): nanomolar range | Ki (OSBP-Myc-His): 28 ± 4 nM | p21^−/− selectivity of growth inhibition (HCT-116 p21^−/− versus wild-type) (HCT-116 p21^−/− cells): selectively growth-inhibitory | Ki (ORP4L-Myc-His): > 360 nM

COc1cc(/C=C/c2cc(O)c(C/C=C(\C)CCC=C(C)C)c(O)c2)cc2c1O[C@]1(C)C[C@@H](O)[C@@H](O)C(C)(C)[C@H]1C2 [schweinfurthin B]
GI50 (half-maximal inhibitory concentration) (human cancer cell lines): nanomolar range | OSBP localization (OSBP [3]): perinuclear OSBP staining similar to that seen with 25-OHC

CC(=O)O[C@H]1C(=O)[C@@]2(C)[C@H]([C@H](OC(=O)c3ccccc3)[C@]3(O)C[C@H](OC(=O)[C@H](O)[C@@H](NC(=O)c4ccccc4)c4ccccc4)C(C)=C1C3(C)C)[C@]1(OC(C)=O)CO[C@@H]1C[C@@H]2O [taxol, reference compound]
Desensitization factor by ORP4L overexpression (relative GI30) [4]: not affected | Sensitization by OSBP shRNA knockdown (GI50 shift shOSBP vs shNT) [5]: not affected | Desensitization factor by OSBP overexpression (relative GI30) [6]: not affected | Inhibition of sphingomyelin biosynthesis (control cytotoxic / ER stress agents) [7]: did not occur | Effect of 25-OHC coadministration on antiproliferative activity (HCT-116 cells): did not affect

C/C=C(/C)C(=O)O[C@H]1C(C)=C2[C@H]([C@@H]1OC(=O)CCCCCCC)[C@@](C)(OC(C)=O)C[C@H](OC(=O)CCC)[C@@]1(O)[C@H]2OC(=O)[C@@]1(C)O [thapsigargin]
Inhibition of sphingomyelin biosynthesis (control cytotoxic / ER stress agents) [7]: did not occur
